The values that follow come from ChEMBL document CHEMBL1129325, “Ureido-based peptidomimetic inhibitor of herpes simplex virus ribonucleotide reductase: an investigation of inhibitor bioactive conformation” (J Med Chem, 1996).

pIC50: −log10 of the molar value. Numbered stars: 1 amine (or outer) side, 2 acyl side, 3 side chain; on linkers, the order of the positions; unused ones are H or OH. Square brackets hold non-standard residues; d marks the D form. Peptide text beside a SMILES is read from it. * marks the point of attachment. Hydrocinnamoyl = O=C(CCc1ccccc1)*; Butanoyl(2-Et) = CCC(CC)C(=O)*; Tle = CC(C)(C)[C@H](N)C(=O)O; Pip = O=C(O)[C@@H]1CCCCN1; NH(3-pentyl) = CCC(CC)N*; Pyrrolidide = C1CCN(*)C1; CO = O=C([*:1])[*:2]; X2 = CCC(CC)CC(=O)*; X3 = CCC(CC)OC(=O)*; X1 = CCCC(CCC)N*; NHiPr = CC(C)N*

The target in the test is T1, Ribonucleoside-diphosphate reductase large subunit (Herpes simplex virus (type 1 / strain 17), UniProt P08543).
T1 sequence (P08543 whole entry): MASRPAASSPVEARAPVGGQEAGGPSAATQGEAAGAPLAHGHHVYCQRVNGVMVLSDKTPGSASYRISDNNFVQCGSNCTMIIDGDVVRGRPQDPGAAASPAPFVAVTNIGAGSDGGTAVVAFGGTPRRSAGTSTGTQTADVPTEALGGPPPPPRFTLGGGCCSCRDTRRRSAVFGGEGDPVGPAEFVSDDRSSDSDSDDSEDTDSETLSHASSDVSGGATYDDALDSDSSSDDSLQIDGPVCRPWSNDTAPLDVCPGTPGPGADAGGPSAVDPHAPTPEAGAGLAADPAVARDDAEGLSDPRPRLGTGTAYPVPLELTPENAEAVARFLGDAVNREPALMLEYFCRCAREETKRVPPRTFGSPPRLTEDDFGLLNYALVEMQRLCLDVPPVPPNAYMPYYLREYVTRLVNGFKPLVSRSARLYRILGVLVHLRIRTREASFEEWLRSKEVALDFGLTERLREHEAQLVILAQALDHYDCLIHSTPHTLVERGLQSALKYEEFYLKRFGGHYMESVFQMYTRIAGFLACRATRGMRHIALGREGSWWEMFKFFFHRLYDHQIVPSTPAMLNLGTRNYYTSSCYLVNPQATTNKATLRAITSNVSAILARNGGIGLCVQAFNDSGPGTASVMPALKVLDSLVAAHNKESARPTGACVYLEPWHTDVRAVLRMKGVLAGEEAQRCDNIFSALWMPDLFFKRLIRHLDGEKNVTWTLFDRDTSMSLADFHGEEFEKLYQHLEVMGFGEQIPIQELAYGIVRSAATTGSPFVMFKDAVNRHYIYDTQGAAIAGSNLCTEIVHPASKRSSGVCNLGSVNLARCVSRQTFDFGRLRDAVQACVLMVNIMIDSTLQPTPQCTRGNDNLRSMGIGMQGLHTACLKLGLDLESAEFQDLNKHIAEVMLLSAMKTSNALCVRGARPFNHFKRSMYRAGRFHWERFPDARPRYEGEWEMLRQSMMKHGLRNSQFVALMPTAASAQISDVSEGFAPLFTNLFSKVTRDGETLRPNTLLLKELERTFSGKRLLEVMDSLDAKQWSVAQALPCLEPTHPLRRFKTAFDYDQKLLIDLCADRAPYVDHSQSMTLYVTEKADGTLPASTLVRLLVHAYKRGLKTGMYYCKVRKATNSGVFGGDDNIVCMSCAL
The test is described as follows: Inhibitory activity against Herpes simplex virus (HSV) ribonucleotide reductase (RR). Summed up:
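Radioligand binding assay for HSV ribonucleotide reductase subunit association, run per a previously published protocol. IC50 taken as the mean of at least four separate determinations, with standard deviation reported.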
As a reminder, the pIC50 is −log10 of the IC50, conventionally taken in molar units. Take `CCC(CC)NC(=O)N[C@H](C(=O)N1CCC(C(=O)N2CCCC2)[C@H]1C(=O)N[C@@H](CC(=O)O)C(=O)N[C@@H](CC(C)C)C(=O)O)C(C)(C)C` (stereo partly drawn): the pIC50 is 6.97.
`CCC(CC)NC(=O)NC1CCCN([C@@H](CC(=O)N2CCCC2)C(=O)N[C@@H](CC(=O)O)C(=O)N[C@@H](CC(C)C)C(=O)O)C1=O` (stereo partly drawn) showed a pIC50 of 6.62.
As for `CCC(CC)NC(=O)N[C@H](C(=O)N1CCCC(C(=O)NC)C1C(=O)N[C@@H](CC(=O)O)C(=O)N[C@@H](CC(C)C)C(=O)O)C(C)(C)C` (stereo partly drawn), the figure is 8.00; as for `CCC(CC)NC(=O)NC1CCN([C@@H](CC(=O)N2CCCC2)C(=O)N[C@@H](CC(=O)O)C(=O)N[C@@H](CC(C)C)C(=O)O)C1=O` (stereo partly drawn), 6.10; as for `CCC(CC)NC(=O)C[C@H](C(=O)N[C@@H](CC(=O)N1CCCC1)C(=O)N[C@@H](CC(=O)O)C(=O)N[C@@H](CC(C)C)C(=O)O)C(C)(C)C`, 8.30.
As for `CC(=O)N[C@H](C(=O)N[C@H](C(=O)N[C@@H](CC(=O)N1CCCC1)C(=O)N[C@@H](CC(=O)O)C(=O)N[C@@H](CC(C)C)C(=O)O)C(C)C)C(C)C` (Ac-VVD(Pyrrolidide)DL-OH), the figure is 6.06; as for `CC(C)C[C@H](NC(=O)[C@H](CC(=O)O)NC(=O)[C@H](CC(=O)N1CCCC1)NC(=O)[C@@H](NC(=O)[C@@H](NC(=O)CCc1ccccc1)C(C)C)C(C)C)C(=O)O` (Hydrocinnamoyl-VVD(Pyrrolidide)DL-OH), 7.62; as for `CCC(CC)CC(=O)N[C@H](C(=O)N[C@@H](CC(=O)N1CCCC1)C(=O)N[C@@H](CC(=O)O)C(=O)N[C@@H](CC(C)C)C(=O)O)C(C)(C)C` (X2-[Tle]D(Pyrrolidide)DL-OH), 6.85.
`CCC(CC)OC(=O)N[C@H](C(=O)N[C@@H](CC(=O)N1CCCC1)C(=O)N[C@@H](CC(=O)O)C(=O)N[C@@H](CC(C)C)C(=O)O)C(C)(C)C` (X3-[Tle]D(Pyrrolidide)DL-OH): the negative-log IC50 (pIC50) is 6.20.
For `CCC(CC)NC(=O)N[C@H](C(=O)N1CCCC(C(=O)N2CCCC2)C1C(=O)N[C@@H](CC(=O)O)C(=O)N[C@@H](CC(C)C)C(=O)O)C(C)(C)C` (stereo in doubt; 16), the pIC50 was 7.49.
As for `CCC(CC)NC(=O)N[C@H](C(=O)N1CCCC(C(=O)N2CCCC2)C1C(=O)N[C@@H](CC(=O)O)C(=O)N[C@@H](CC(C)C)C(=O)O)C(C)(C)C` (stereo in doubt; 17), the figure is 5.52; as for `CCC(CC)C(=O)N[C@H](C(=O)N[C@@H](CC(=O)N1CCCC1)C(=O)N[C@@H](CC(=O)O)C(=O)N[C@@H](CC(C)C)C(=O)O)C(C)C` ({Butanoyl(2-Et)}-VD(Pyrrolidide)DL-OH), 6.07; as for `CCC(CC)NC(=O)N[C@@H](C)C(=O)N[C@@H](CC(=O)N1CCCC1)C(=O)N[C@@H](CC(=O)O)C(=O)N[C@@H](CC(C)C)C(=O)O` ({NH(3-pentyl)-CO}-AD(Pyrrolidide)DL-OH), 4.39.
As for `CCC(CC)NC(=O)NCC(=O)N[C@@H](CC(=O)N1CCCC1)C(=O)N[C@@H](CC(=O)O)C(=O)N[C@@H](CC(C)C)C(=O)O` ({NH(3-pentyl)-CO}-GD(Pyrrolidide)DL-OH), the figure is 6.17; as for `CCC(CC)NC(=O)N[C@H](C(=O)N[C@@H](CC(=O)N1CCCC1)C(=O)N[C@@H](CC(=O)O)C(=O)N[C@@H](CC(C)C)C(=O)O)C(C)C` ({NH(3-pentyl)-CO}-VD(Pyrrolidide)DL-OH), 7.82.
As for `CCC(CC)NC(=O)N[C@H](C(=O)N[C@@H](C)C(=O)N[C@@H](CC(=O)O)C(=O)N[C@@H](CC(C)C)C(=O)O)C(C)(C)C` ({NH(3-pentyl)-CO}-[Tle]ADL-OH), the figure is 3.96; as for `CCC(CC)NC(=O)N[C@H](C(=O)N[C@@H](CC(=O)NC)C(=O)N[C@@H](CC(=O)O)C(=O)N[C@@H](CC(C)C)C(=O)O)C(C)(C)C` ({NH(3-pentyl)-CO}-[Tle]D(NHMe)DL-OH), 7.46; as for `CCC(CC)NC(=O)N[C@H](C(=O)N[C@@H](CC(=O)N1CCCC1)C(=O)N[C@@H](CC(=O)O)C(=O)N[C@@H](CC(C)C)C(=O)O)C(C)(C)C` ({NH(3-pentyl)-CO}-[Tle]D(Pyrrolidide)DL-OH), 8.52.
`CCC(CC)NC(=O)N[C@H](C(=O)N1CCC[C@H]1C(=O)N[C@@H](CC(=O)O)C(=O)N[C@@H](CC(C)C)C(=O)O)C(C)(C)C` ({NH(3-pentyl)-CO}-[Tle]PDL-OH) gave a pIC50 of 4.00.
The compound `CCC(CC)NC(=O)N[C@H](C(=O)N1CCCC[C@H]1C(=O)N[C@@H](CC(=O)O)C(=O)N[C@@H](CC(C)C)C(=O)O)C(C)(C)C` ({NH(3-pentyl)-CO}-[Tle][Pip]DL-OH) had a negative logarithm of the IC50 (pIC50) of 3.12.
As for `CNC(=O)N[C@H](C(=O)N[C@@H](CC(=O)N1CCCC1)C(=O)N[C@@H](CC(=O)O)C(=O)N[C@@H](CC(C)C)C(=O)O)C(C)C` ({NHMe-CO}-VD(Pyrrolidide)DL-OH), the figure is 4.38; as for `CC(C)C[C@H](NC(=O)[C@H](CC(=O)O)NC(=O)[C@H](CC(=O)N1CCCC1)NC(=O)[C@@H](NC(=O)NC(C)C)C(C)C)C(=O)O` ({NHiPr-CO}-VD(Pyrrolidide)DL-OH), 6.36.
`CCCC(CCC)NC(=O)N[C@H](C(=O)N[C@@H](CC(=O)N1CCCC1)C(=O)N[C@@H](CC(=O)O)C(=O)N[C@@H](CC(C)C)C(=O)O)C(C)C` ({X1-CO}-VD(Pyrrolidide)DL-OH) gave a pIC50 of 8.15.
